What is called IC50 is the point on the concentration scale where inhibition reaches its midpoint. A word on the Ki: it is the equilibrium dissociation constant of an inhibitor or competing ligand from its target.

The first assay deals with Induced myeloid leukemia cell differentiation protein Mcl-1 (Homo sapiens, UniProt Q07820). The assay can be described thus: Displacement of FAM-Bid peptide from recombinant N-terminal His6x-tagged human Mcl-1 expressed in Escherichia coli BL21 (DE3) incubated for 30 mins by fluorescence polarization assay.
Induced myeloid leukemia cell differentiation protein Mcl-1, sequence (Q07820 whole entry): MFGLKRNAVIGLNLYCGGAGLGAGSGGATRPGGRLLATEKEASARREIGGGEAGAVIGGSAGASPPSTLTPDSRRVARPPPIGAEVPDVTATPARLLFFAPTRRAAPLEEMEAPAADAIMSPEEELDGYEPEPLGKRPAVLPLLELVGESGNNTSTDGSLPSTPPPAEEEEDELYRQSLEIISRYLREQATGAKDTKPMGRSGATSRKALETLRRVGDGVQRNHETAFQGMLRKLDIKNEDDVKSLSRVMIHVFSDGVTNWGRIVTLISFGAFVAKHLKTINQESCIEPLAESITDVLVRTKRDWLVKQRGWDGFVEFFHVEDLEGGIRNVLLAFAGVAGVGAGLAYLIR
Take `Cc1cc(=O)oc2cc(O)ccc12` [HYMECROMONE]: the IC50 turned out to be 104 µM and the inhibition constant Ki amounted to 22.1 µM.
Turning to `O=c1cc(CCl)c2cc(O)c(O)cc2o1`, the half-inhibitory concentration (IC50) amounted to 5.82 µM and the Ki was found to be 1.04 µM.
Taken in the same sequence, the figures for `Cc1cc(=O)oc2c(CN(C)C)c(O)c(O)cc12` were 7.39 µM and 1.46 µM.
The matching figures for `O=c1cc(-c2ccccc2)c2cc(O)c(O)cc2o1`: 3.27 µM and 0.65 µM.
The matching figures for `O=c1ccc2ccc(O)cc2o1` [UMBELLIFERONE]: 21 µM and 3.81 µM.
Turning to `O=c1cc(CCl)c2ccc(O)c(O)c2o1`, the IC50 stood at 18.6 µM and the Ki turned out to be 3.19 µM.
Consider `O=c1ccc2c(CN3CCC(O)CC3)c(O)c(O)cc2o1`, for which the IC50 is 14.7 µM and the inhibition constant Ki was found to be 2.77 µM.
Taken in the same sequence, the figures for `COc1ccc2ccc(=O)oc2c1O` were 16.9 µM and 7.02 µM.
The matching figures for `Cc1cc(=O)oc2cc(O)c(O)cc12` [4-METHYLESCULETIN]: 6.28 µM and 1.19 µM.
The matching figures for `COc1ccc2c(C)cc(=O)oc2c1O`: 16.9 µM and 2.39 µM.
Turning to `Cc1cc(=O)oc2c(CN3CCC(O)CC3)c(O)c(O)cc12`, the concentration for half-maximal inhibition (IC50) was determined as 59.2 µM and the Ki was determined as 21.3 µM.
Taken in the same sequence, the figures for `COc1cc2cc([N+](=O)[O-])c(=O)oc2c([N+](=O)[O-])c1OC` were 12.2 µM and 2.19 µM.
Taken in the same sequence, the figures for `O=c1ccc2cc(O)c(O)cc2o1` [ESCULETIN] were 8.77 µM and 1.49 µM.
The matching figures for `Cc1cc(=O)oc2cc(O)c(Cl)cc12`: 28.6 µM and 5.26 µM.
Regarding `CN(C)Cc1c(O)c(O)cc2ccc(=O)oc12`, the IC50 came to 53.6 µM and the Ki was 11.5 µM.
The matching figures for `COc1cc2oc(=O)ccc2cc1O` [ISOSCOPOLETIN]: 51.5 µM and 15.9 µM.
The matching figures for `[N-]=[N+]=NCc1cc(=O)oc2cc(O)c(O)cc12`: 34.6 µM and 9.17 µM.
Taken in the same sequence, the figures for `O=c1cc(CO)c2ccc(O)c(O)c2o1` were 32.2 µM and 5.67 µM.
Regarding `O=c1cc(C(F)(F)F)c2cc(O)c(O)cc2o1`, the IC50 is 1.21 µM and the inhibition constant Ki was determined as 0.21 µM.
The matching figures for `O=c1ccc2cc(O)c(O)c(CN3CCC(O)CC3)c2o1`: 21.8 µM and 4.81 µM.
The matching figures for `Cc1cc(=O)oc2c([N+](=O)[O-])c(O)ccc12`: 26.3 µM and 10.8 µM.
Taken in the same sequence, the figures for `O=c1ccc2cc(O)ccc2o1` [6-HYDROXYCOUMARIN] were 83.7 µM and 23.9 µM.
Take `Cc1cc(=O)oc2c(O)c(O)ccc12` [4-METHYLDAPHNETIN]: the half-inhibitory concentration (IC50) turned out to be 11.2 µM and the Ki came to 2.11 µM.
Taken in the same sequence, the figures for `COc1cc2ccc(=O)oc2cc1OC` [SCOPARONE] were 25.1 µM and 9.54 µM.
Taken in the same sequence, the figures for `CCc1cc2c(C)cc(=O)oc2cc1O` were 30.9 µM and 5.47 µM.
`O=c1ccc2ccc(O)c(O)c2o1` [DAPHNETIN]: the IC50 was 11.8 µM and the Ki came to 1.75 µM.
As to `O=c1ccc2ccccc2o1` [COUMARIN], the IC50 came to 24.4 µM and the inhibition constant (Ki) is 4.06 µM.
Take `Cc1cc(=O)oc2c(CN3CCCC3)c(O)c(O)cc12`: the 50% inhibitory concentration (IC50) was 11.3 µM and the Ki is 2.54 µM.
Taken in the same sequence, the figures for `CN(C)Cc1c(O)c(O)cc2oc(=O)ccc12` were 19.9 µM and 4.79 µM.
Taken in the same sequence, the figures for `O=C(O)Cc1cc(=O)oc2cc(O)c(O)cc12` were 33.7 µM and 9.36 µM.
The matching figures for `COc1cc2ccc(=O)oc2cc1O` [SCOPOLETIN]: 22.6 µM and 13.4 µM.
For `O=c1cc(CO)c2cc(O)c(O)cc2o1`, the IC50 stood at 4.01 µM and the Ki came to 0.76 µM.
Taken in the same sequence, the figures for `COc1ccc2c(CCl)cc(=O)oc2c1O` were 30.6 µM and 6.59 µM.
The matching figures for `COc1ccc2c(CO)cc(=O)oc2c1O`: 32.9 µM and 7.15 µM.
Take `COc1cc2ccc(=O)oc2c(O)c1O` [FRAXETIN]: the IC50 was found to be 32.1 µM and the inhibition constant Ki was 5.51 µM.

The subject of a further assay is A549. As to the kind of experiment: Potentiation of taxol-induced cytotoxicity against human A549 cells assessed as fold reduction in taxol IC50 for inhibition of cell viability measured after 48 hrs by SRB assay. The format is functional. The method in brief:
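A549 cells in RPMI1640 with 10% FBS at 37°C, 5% CO2. Seeded at 6.5 × 10^3 cells/well and allowed to adhere 24 h. Then exposed 48 h to taxol alone or combined with the Mcl-1 inhibitor (0.0001–100 μM). TCA fixation at 4°C, SRB staining, and Tris-solubilized dye read at 570 nm. Growth inhibition taken relative to control. IC50 reported as mean of triplicates.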
(The SRB assay estimates cell density from bound dye.)
Consider `O=c1cc(C(F)(F)F)c2cc(O)c(O)cc2o1`, for which the “fold change (FC)” value is above 10.

The values above are taken from ChEMBL document CHEMBL4699656, “Synthesis and structure-activity relationship of coumarins as potent Mcl-1 inhibitors for cancer treatment” (Bioorg Med Chem, 2021).
